From ChEMBL document CHEMBL1123988, “Studies on antifungal agents. 23. Novel substituted 3,5-diphenyl-3-(1H-imidazol-1-ylmethyl)- 2-alkylisoxazolidine derivatives” (1988)
Values after ≈ are worked out from the molar mass of the structure shown.

Key:
Microsporum audouinii = assay: In vitro antifungal activity against Microsporum audouinii ATCC 9079; type: functional
Method in brief: (§1)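 Solid agar MIC in 24-well plates. Compound was diluted 10-fold into Antibiotic Medium 3 + 2% agar at 70 to 0.2 µg/mL, using four- or six-point schemes, with a ketoconazole control. The organism was grown on Potato Flake Agar at 26 °C, counted by hemacytometer and diluted to 1 × 10^4 cells/mL. Wells received 0.05 mL and were incubated at 26 °C until control growth appeared. MIC was the lowest dilution with no visible growth.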

[1] = system: Trichophyton schoenleinii; assay: In vitro antifungal activity against Trichophyton schoenleinii ATCC 22775; type: functional; method in brief: as §1
Trichophyton tonsurans [2] = assay: (§2) In vitro antifungal activity against Trichophyton tonsurans ATCC 9085; type: functional; method in brief: as §1
Epidermophyton floccosum = assay: In vitro antifungal activity against Epidermophyton floccosum ATCC E-18397; type: functional; method in brief: as §1
Trichophyton benhamiae = assay: (§3) In vitro antifungal activity against Trichophyton mentagrophytes ATCC 9533; type: functional, Arthroderma benhamiae; method in brief: as §1
Candida albicans [3] = assay: In vitro antifungal activity against Candida stellatoidea ATCC 36232; type: functional; method in brief: as §1
Aspergillus fumigatus = assay: In vitro antifungal activity against Aspergillus fumigatus ATCC 28212; type: functional
Method in brief: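 Agar-well MIC with Antibiotic Medium 3 + 2% agar containing compound at 70 to 0.2 µg/mL, using four- or six-point dilutions. Mold was grown about 1 week on Potato Flake Agar at 26 °C, swabbed into sterile water, counted by hemacytometer and adjusted to 1 × 10^4 cells/mL. MIC was the lowest dilution without visible growth.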

Trichophyton rubrum = assay: In vitro antifungal activity against Trichophyton rubrum ATCC 18762; type: functional
Method in brief: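 Dermatophyte was grown about 2 weeks on Potato Flake Agar at 26 °C, washed off the plate with sterile water and diluted to 1 × 10^4 cells/mL by hemacytometer count. Agar wells (Antibiotic Medium 3 + 2% agar, compound 70 to 0.2 µg/mL, four- or six-point) were inoculated with 0.05 mL and incubated at 26 °C until controls grew. MIC was the lowest dilution showing no visible growth.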

Candida albicans [4] = assay: In vitro antifungal activity against Candida albicans ATCC 10259; type: functional
Method in brief: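 Yeast was cultured overnight on Potato Flake Agar at 26 °C, swabbed into sterile water, counted by hemacytometer and diluted to 1 × 10^4 cells/mL. Wells (24-well) contained Antibiotic Medium 3 + 2% agar with compound at 70 to 0.2 µg/mL, in four- or six-point series. Each well got 0.05 mL and was held at 26 °C until control growth was visible. MIC was the lowest concentration with no visible growth.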

Microsporum canis = assay: In vitro antifungal activity against Microsporum canis ATCC 44459; type: functional; method in brief: as §1
Candida albicans [5] = assay: Antifungal activity in rat vaginal candidasis, 7 day postinfection with Candida. albicans SOB FM-391; type: functional
Method in brief: (§4)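 Ovariectomized female Sprague–Dawley rats (170–230 g), eight per group, kept in pseudoestrus with weekly sc estradiol valerate (0.5 mg). Intravaginal challenge on day 4 with 1 × 10^7 organisms in 0.1 mL RPMI+. Oral dosing at 20 mg/kg in 1% (carboxymethyl)cellulose, twice daily for 7 days from 24 h post-infection. Vaginal swabs in PBS were serially diluted and plated on SDA for 48 h at 24–26 °C. Read-out is log10 organisms/mL lavage fluid.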

Candida albicans [6] = assay: Antifungal activity in rat vaginal candidasis, 3 day postinfection with Candida. albicans SOB FM-391; type: functional; method in brief: as §4
Candida albicans [7] = assay: Antifungal activity in rat vaginal candidasis, 4 day postinfection with Candida. albicans SOB FM-391; type: functional; method in brief: as §4
Candida albicans [8] = assay: Antifungal activity in rat vaginal candidasis, 8 day postinfection with Candida. albicans SOB FM-391; type: functional; method in brief: as §4
Candida albicans [9] = assay: Antifungal activity in rat vaginal candidasis, 1 day postinfection with Candida. albicans SOB FM-391; type: functional; method in brief: as §4
Trichophyton tonsurans [10] = assay: as §2; type: functional; remark: listed apart in the source
Method in brief: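 Solid agar MIC in 24-well plates. Compound was diluted 10-fold into Antibiotic Medium 3 + 2% agar, using either a […] or a 70/20/7/2/0.7/0.2 µg/mL scheme. Cells counted by hemacytometer were diluted to 1 × 10^4 cells/mL, and 0.05 mL was inoculated. Plates were incubated at 26 °C until compound-free controls grew. MIC is the lowest dilution with no visible growth.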

Candida albicans [11] = assay: Antifungal activity in rat vaginal candidasis, 2 day postinfection with Candida. albicans SOB FM-391; type: functional; method in brief: as §4
[12] = as §3; type: functional, Arthroderma benhamiae; details: Trichophyton benhamiae; method in brief: as §1
Trichophyton tonsurans [13] = assay: In vitro antifungal activity against Trichophyton tonsurans ATCC 9085
[14] = system: Trichophyton schoenleinii; assay: In vitro antifungal activity against Trichophyton schoenleinii ATCC 22775

| MIC (Microsporum audouinii) [µg/mL] | MIC [1] [µg/mL] | MIC (Trichophyton tonsurans [2]) [µg/mL] | MIC (Epidermophyton floccosum) [µg/mL] | MIC (Trichophyton benhamiae) [µg/mL] | MIC (Candida albicans [3]) [µg/mL] | MIC (Aspergillus fumigatus) [µg/mL] | MIC (Trichophyton rubrum) [µg/mL] | MIC (Candida albicans [4]) [µg/mL] | MIC (Microsporum canis) [µg/mL] | MIC [12] [µg/mL] | MIC (Trichophyton tonsurans [13]) [µg/mL] | MIC [14] [µg/mL] | Structure (SMILES) | Log (Candida albicans [5]) | Log (Candida albicans [6]) | Log (Candida albicans [7]) | Log (Candida albicans [8]) | Log (Candida albicans [9]) | MIC (Trichophyton tonsurans [10]) [µg/mL] | Log (Candida albicans [11]) |
| --- | --- | --- | --- | --- | --- | --- | --- | --- | --- | --- | --- | --- | --- | --- | --- | --- | --- | --- | --- | --- |
| 20 (≈ 47.3 µM) | 7 (≈ 16.6 µM) | 0.7 (≈ 1.66 µM) | 0.7 (≈ 1.66 µM) | 7 (≈ 16.6 µM) | 7 (≈ 16.6 µM) | 7 (≈ 16.6 µM) | 0.7 (≈ 1.66 µM) | 7 (≈ 16.6 µM) | 2 (≈ 4.73 µM) |  |  |  | CN1O[C@@H](c2c(Cl)cccc2Cl)C[C@@]1(Cn1ccnc1)c1ccc(Cl)cc1 |  |  |  |  |  |  |  |
| 2 (≈ 5.15 µM) | 0.7 (≈ 1.8 µM) | < 0.2 | < 0.2 | < 0.2 | 2 (≈ 5.15 µM) | 7 (≈ 18 µM) | 0.7 (≈ 1.8 µM) | 7 (≈ 18 µM) | 2 (≈ 5.15 µM) |  |  |  | CN1O[C@H](c2ccc(Cl)cc2)C[C@@]1(Cn1ccnc1)c1ccc(Cl)cc1 | 3.3 | 3.6 | 3.4 | 1.8 | 4.7 |  | 4 |
|  |  |  |  |  |  | > 70 | 0.7 (≈ 1.69 µM) | 20 (≈ 48.4 µM) |  |  |  |  | Fc1ccc([C@]2(Cn3ccnc3)C[C@@H](c3ccccc3)ON2Cc2ccccc2)cc1 |  |  |  |  |  |  |  |
| 70 (≈ 184 µM) | 70 (≈ 184 µM) | 20 (≈ 52.7 µM) | 7 (≈ 18.4 µM) | 20 (≈ 52.7 µM) | 20 (≈ 52.7 µM) | > 70 | 20 (≈ 52.7 µM) | 70 (≈ 184 µM) | 20 (≈ 52.7 µM) |  |  |  | COc1ccc([C@@H]2C[C@@](Cn3ccnc3)(c3ccc(OC)cc3)N(C)O2)cc1 |  |  |  |  |  |  |  |
|  |  |  |  |  |  | 20 (≈ 59.3 µM) | 2 (≈ 5.93 µM) | 70 (≈ 207 µM) |  |  |  |  | CN1O[C@H](c2ccccc2)C[C@@]1(Cn1ccnc1)c1ccc(F)cc1 |  |  |  |  |  |  |  |
| 20 (≈ 54.4 µM) | 2 (≈ 5.44 µM) |  | 2 (≈ 5.44 µM) |  | 0.7 (≈ 1.9 µM) | 70 (≈ 190 µM) | 2 (≈ 5.44 µM) | 20 (≈ 54.4 µM) | 7 (≈ 19 µM) | 2 (≈ 5.44 µM) |  |  | Cc1ccc([C@H]2C[C@@](Cn3ccnc3)(c3ccc(Cl)cc3)N(C)O2)cc1 |  |  |  |  |  | 2 (≈ 5.44 µM) |  |
| 20 (≈ 47.3 µM) | 7 (≈ 16.6 µM) | 0.7 (≈ 1.66 µM) | 0.7 (≈ 1.66 µM) | 7 (≈ 16.6 µM) | 7 (≈ 16.6 µM) | 2 (≈ 4.73 µM) | 0.7 (≈ 1.66 µM) | 7 (≈ 16.6 µM) | 2 (≈ 4.73 µM) |  |  |  | CN1O[C@H](c2c(Cl)cccc2Cl)C[C@@]1(Cn1ccnc1)c1ccc(Cl)cc1 |  |  |  |  |  |  |  |
| 7 (≈ 19.8 µM) |  |  | 0.7 (≈ 1.98 µM) | < 0.2 | 7 (≈ 19.8 µM) | 70 (≈ 198 µM) | 0.7 (≈ 1.98 µM) | 20 (≈ 56.5 µM) | 2 (≈ 5.65 µM) |  | 0.7 (≈ 1.98 µM) | 2 (≈ 5.65 µM) | CN1O[C@H](c2ccccc2)C[C@@]1(Cn1ccnc1)c1ccc(Cl)cc1 |  |  |  |  |  |  |  |
| 7 (≈ 19 µM) | 2 (≈ 5.44 µM) | 0.7 (≈ 1.9 µM) | 0.7 (≈ 1.9 µM) | 0.7 (≈ 1.9 µM) | 0.7 (≈ 1.9 µM) | 70 (≈ 190 µM) | 2 (≈ 5.44 µM) | 7 (≈ 19 µM) | 7 (≈ 19 µM) |  |  |  | Cc1ccc([C@@H]2C[C@@](Cn3ccnc3)(c3ccc(Cl)cc3)N(C)O2)cc1 |  |  |  |  |  |  |  |
| 20 (≈ 62.6 µM) | 7 (≈ 21.9 µM) | 0.7 (≈ 2.19 µM) | 7 (≈ 21.9 µM) | 0.7 (≈ 2.19 µM) | 7 (≈ 21.9 µM) | 70 (≈ 219 µM) | 2 (≈ 6.26 µM) | 70 (≈ 219 µM) | 7 (≈ 21.9 µM) |  |  |  | CN1O[C@H](c2ccccc2)C[C@@]1(Cn1ccnc1)c1ccccc1 |  |  |  |  |  |  |  |
| 2 (≈ 5.15 µM) | 0.7 (≈ 1.8 µM) | < 0.2 | < 0.2 | < 0.2 | 0.7 (≈ 1.8 µM) | 7 (≈ 18 µM) | 0.7 (≈ 1.8 µM) | 7 (≈ 18 µM) | 2 (≈ 5.15 µM) |  |  |  | CN1O[C@H](c2ccccc2Cl)C[C@@]1(Cn1ccnc1)c1ccc(Cl)cc1 |  |  |  |  |  |  |  |

| Structure (SMILES) | MIC (Microsporum audouinii) [µg/mL] | MIC [1] [µg/mL] | MIC (Trichophyton tonsurans [2]) [µg/mL] | MIC (Epidermophyton floccosum) [µg/mL] | MIC (Trichophyton benhamiae) [µg/mL] | MIC (Candida albicans [3]) [µg/mL] | MIC (Aspergillus fumigatus) [µg/mL] | MIC (Trichophyton rubrum) [µg/mL] | MIC (Candida albicans [4]) [µg/mL] | MIC (Microsporum canis) [µg/mL] | MIC [12] [µg/mL] | MIC (Trichophyton tonsurans [13]) [µg/mL] | MIC [14] [µg/mL] | Log (Candida albicans [5]) | Log (Candida albicans [6]) | Log (Candida albicans [7]) | Log (Candida albicans [8]) | Log (Candida albicans [9]) | MIC (Trichophyton tonsurans [10]) [µg/mL] | Log (Candida albicans [11]) |
| --- | --- | --- | --- | --- | --- | --- | --- | --- | --- | --- | --- | --- | --- | --- | --- | --- | --- | --- | --- | --- |
| CC(=O)N1CCN(c2ccc(OCC3COC(Cn4ccnc4)(c4ccc(Cl)cc4Cl)O3)cc2)CC1 (stereo not drawn) [KETOCONAZOLE] | 7 (≈ 13.2 µM) | 0.7 (≈ 1.32 µM) |  | < 0.2 | 2 (≈ 3.76 µM) | 20 (≈ 37.6 µM) | 7 (≈ 13.2 µM) | 0.7 (≈ 1.32 µM) | 20 (≈ 37.6 µM) | 2 (≈ 3.76 µM) |  |  |  | 0 | 0.3 | 0 | 0 | 5 | < 0.2 | 1.5 |
